Assay results taken from publication PMC4332869 (Cancer chemotherapy and pharmacology, 2010).
Read-outs that look alike come from different tables or passages of the source. Blank lines part the entries; values can stand above or below the compound they belong to.

Columns and labels:
[1] = system: A375 human melanoma xenograft tumors; assay: Tumor apoptosis; format: in vivo, mouse; conditions: A375 xenograft tumor sections, versus vehicle
Procedure, shortened: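 A375 xenograft tumors from oral-dosed and vehicle nude mice were formalin-fixed and paraffin-embedded, then cut into 5 μm sections. Sections were stained by TUNEL (TMR red in situ cell death kit) for apoptosis and by H&E for necrotic area, then imaged by fluorescence microscopy.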

[2] = Tissue and tumor distribution in A375 tumor-bearing nude mice; format: in vivo, mouse; conditions: for P:TAUC: plasma to tissue AUC ratio
[3] = cited from earlier work; for AUC: AUC0–12 h
[4] = system: tumor ERK phosphorylation (MEK1/2 inhibition); assay: Inhibition of tumor ERK phosphorylation by western blot; format: in vivo, mouse; conditions: A375 tumor
Procedure, shortened: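 Male athymic BALB/c nude mice carrying s.c. rear-flank A375 xenografts (5 million cells in 4:1 serum-free RPMI:Matrigel), tumors ≥400 mm3, got one oral gavage of 5 or 10 mg/kg in 1% Tween 80/PBS. Four mice were killed per time point (0.5–24 h). Frozen tumor was sonicated in Triton/Tris pH 7.5 lysis buffer, then SDS-PAGE with pERK/ERK immunoblot. % inhibition = 100×(1 − treated pERK/ERK ÷ vehicle pERK/ERK).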

patients = conditions: ref [1], cited from earlier work
[5] = Plasma pharmacokinetics in A375 tumor-bearing nude mice; format: in vivo, mouse; conditions: for AUC: AUC0–24 h
Procedure, shortened: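 Tumor-bearing nude mice got oral 5 or 10 mg/kg once, or 10 mg/kg daily for 7 days (tumors ≥600 mm3), as suspension in 1% Tween 80/PBS. Plasma came by cardiac exsanguination under isoflurane at 0.5–24 h (single) or 1–24 h after the last dose, n = 4. Acetonitrile/methanol extraction with analog internal standard. LC/MS/MS MRM, N-desmethyl m/z 445→287. Noncompartmental analysis; AUC by trapezoidal rule.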

A375 cell line = assay: Anti-proliferative response in cells grown in culture; format: cell-based, human; conditions: data not shown
[6] = human plasma, 100 mg single dose, ref Adjei et al. [1]
[7] = mouse plasma, 5 mg/kg single oral dose
[8] = mouse plasma, 10 mg/kg oral once daily 7 days, steady state
[9] = mouse plasma, 10 mg/kg single oral dose
[10] = nude, mouse, plasma, po, 5 mg/kg
[11] = nude, mouse, plasma, po, 10 mg/kg
[12] = metabolite in mouse plasma, AZD6244 5 mg/kg single oral dose
[13] = metabolite in mouse plasma, AZD6244 10 mg/kg once daily 7 days, steady state
[14] = metabolite in mouse plasma, AZD6244 10 mg/kg single oral dose

AUC0–12 h ([2]; gut, 5 mg/kg, single dose): 5,008 ng/(g h) | AUC0–12 h ([2]; gut, 10 mg/kg, single dose): 6,845 ng/(g h) | AUC0–12 h ([2]; gut, 10 mg/kg, steady state): 2,278 ng/(g h) | AUC0–12 h ([2]; liver, 5 mg/kg, single dose): 4,356 ng/(g h) | Cmin ([2]; liver, 5 mg/kg, single dose): 299 ng/g | AUC0–12 h ([2]; liver, 10 mg/kg, single dose): 8,028 ng/(g h) | Cmin ([2]; liver, 10 mg/kg, single dose): 110 ng/g | AUC0–12 h ([2]; liver, 10 mg/kg, steady state): 6,781 ng/(g h) | Cmin ([2]; liver, 10 mg/kg, steady state): 100 ng/g | ratio of free drug in plasma to free drug in tissue (fB/fT) ([2]; mouse, single oral dose): 1.8 | AUC0–12 h ([2]; muscle, 10 mg/kg, single dose): 667 ng·h/g | Cmin ([2]; muscle, 10 mg/kg, single dose): 896 ng/g | Cmin ([2]; muscle, 10 mg/kg, steady state): 1,649 ng/g | Cmax ([2]; nude, mouse, gut, po, 5 mg/kg, single dose): 1220 ng/g | Cmax ([2]; nude, mouse, gut, po, 10 mg/kg, single dose): 1930 ng/g | Cmax at 1 week ([2]; nude, mouse, gut, po, 10 mg/kg, steady state): 6780 ng/g | half-life ([2]; nude, mouse, gut, po, 10 mg/kg, t1/2, gut, single dose): 1 h | Tmax ([2]; nude, mouse, liver, lung, kidney, gut, muscle, skin, tumor, po, 10 mg/kg): 0.5 to 2 h | Cmax ([2]; nude, mouse, lung, po, 5 mg/kg, single dose): 206 ng/g | Cmax ([2]; nude, mouse, lung, po, 10 mg/kg, single dose): 327 ng/g | half-life ([2]; nude, mouse, lung, po, 10 mg/kg, t1/2, lung, single dose): 1 h | Cmax at 1 week ([2]; nude, mouse, muscle, po, 10 mg/kg, steady state): 2040 ng/g | Cmax ([2]; nude, mouse, skin, po, 5 mg/kg, single dose): 136 ng/g | Cmax ([2]; nude, mouse, skin, po, 10 mg/kg, single dose): 169 ng/g | Cmax ([2]; nude, mouse, tumor, po, 5 mg/kg, single dose): 501 ng/g | Cmax ([2]; nude, mouse, tumor, po, 10 mg/kg, single dose): 861 ng/g | Cmax ([2]; nude, mouse, tumor, po, 10 mg/kg, steady state): 487 ng/g | P:TAUC ([2]; gut, 5 mg/kg, single dose): 2.28 | P:TAUC ([2]; gut, 10 mg/kg, single dose): 2.66 | P:TAUC ([2]; gut, 10 mg/kg, steady state): 7.41 | P:TAUC ([2]; liver, 5 mg/kg, single dose): 2.62 | P:TAUC ([2]; liver, 10 mg/kg, single dose): 2.27 | P:TAUC ([2]; liver, 10 mg/kg, steady state): 2.49 | P:TAUC ([2]; lung, 5 mg/kg, single dose): 10.55 | P:TAUC ([2]; lung, 10 mg/kg, single dose): 7.45 | P:TAUC ([2]; muscle, 5 mg/kg, single dose): 14.06 | P:TAUC ([2]; muscle, 10 mg/kg, single dose): 27.33 | P:TAUC ([2]; muscle, 10 mg/kg, steady state): 18.16 | P:TAUC ([2]; skin, 5 mg/kg, single dose): 14.25 | P:TAUC ([2]; skin, 10 mg/kg, single dose): 16.56 | P:TAUC ([2]; tumor, 5 mg/kg, single dose): 3.17 | P:TAUC ([2]; tumor, 10 mg/kg, single dose): 3.82 | P:TAUC ([2]; tumor, 10 mg/kg, steady state): 4.45 | AUC0–12 h ([2]; skin, 5 mg/kg, single dose): 802 ng·h/g | AUC0–12 h ([2]; tumor, 5 mg/kg, single dose): 3,601 ng/(g h) | Cmin ([2]; tumor, 5 mg/kg, single dose): 44 ng/g | AUC0–12 h ([2]; tumor, 10 mg/kg, single dose): 4,776 ng/(g h) | Cmin ([2]; tumor, 10 mg/kg, single dose): 130 ng/g | Cmin ([2]; tumor, 10 mg/kg, steady state): 52 ng/g | T1/2γ [5, 7]: 2.81 h | AUC [5, 7]: 11,910 ng/(mL h) | T1/2γ [5, 8]: 2.29 h | AUC [5, 8]: 17,525 ng/(mL h) | T1/2γ [5, 9]: 2.62 h | AUC [5, 9]: 18,976 ng/(mL h) | CL/F [5, 10]: 6.67 mL/min/kg | Cmax [5, 10]: 2970 ng/mL | Tmax [5, 10]: 0.5 h | Vd/F [5, 10]: 1.7 L/kg | CL/F [5, 11]: 8.33 mL/min/kg | Cmax [5, 11]: 3350 ng/mL | Tmax [5, 11]: 2 h | Vd/F [5, 11]: 2 L/kg
Structure (SMILES): Cn1cnc2c(F)c(Nc3ccc(Br)cc3Cl)c(C(=O)NOCCO)cc21 [AZD6244]
apoptotic cells as measured by TUNEL [1]: slight increase in apoptotic cells as measured by TUNEL, this increase was not statistically significant | necrotic area [1]: no difference in necrotic area | human AUC ([3]; clinical exposure compared with mouse 10 mg/kg once daily, ref [1]): 10,012 ng/(mL h) | AUC [3, 6]: 3,124 ng/(mL h) | Cmax [3, 6]: 807 ng/mL | T1/2γ [3, 6]: 4.5 h | AUC ([3]; human plasma, 100 mg steady state, ref Adjei et al. [1]): 5,006 ng/(mL h) | AUC0–12 h ([3]; humans given 100 mg AZD6244 free-base suspension BID, ref [1]): 3,124 ng/(mL h) | AUC0–12 h ([3]; humans given 200 mg AZD6244 free-base suspension BID, ref [1]): 5,234 ng/(mL h) | peak inhibition of phosphorylated ERK ([4]; 5 mg/kg single dose): 72% | peak inhibition of phosphorylated ERK ([4]; 10 mg/kg single dose): 80% | patients with stable disease of five or more months (patients; 9 of 54 patients): 16% | tolerability (patients; most common toxicity skin rash, diarrhea, nausea and fatigue): well tolerated

AUC0–24 h [5, 12]: 3,597 ng/(mL h) | Cmax [5, 12]: 505 ng/mL | T1/2γ [5, 12]: 3.68 h | Tmax [5, 12]: 1.0 h | AUC0–24 h [5, 13]: 3,709 ng/(mL h) | Cmax [5, 13]: 554 ng/mL | T1/2γ [5, 13]: 2.37 h | Tmax [5, 13]: 1.0 h | AUC0–24 h [5, 14]: 4,993 ng/(mL h) | Cmax [5, 14]: 865 ng/mL | T1/2γ [5, 14]: 2.79 h | Tmax [5, 14]: 2.0 h
Structure (SMILES): O=C(NOCCO)c1cc2[nH]cnc2c(F)c1Nc1ccc(Br)cc1Cl [AZD6244-N-desmethyl]
potency of cellular growth inhibition in vitro relative to parent (A375 cell line): approximately twice the potency of the parent
